Experimental data: ChEMBL document CHEMBL3580547, “Novel Pyrazole Derivatives Effectively Inhibit Osteoclastogenesis, a Potential Target for Treating Osteoporosis” (J Med Chem, 2015)
Active and inactive are the calls of the source. The calls are words filed in the database; no cut-off is given here.

Assays:
cells = details: Rattus norvegicus, Sprague-Dawley, Osteoclast, 120 h, read-out: INH
Osteoclast [1] = details: Rattus norvegicus, Sprague-Dawley, 10 uM
Osteoclast [2] = assay: Antiosteoclastogenic activity in Sprague-Dawley rat bone marrow-derived preosteoclasts assessed as inhibition of RANKL/M-CSF-induced osteoclast formation treated on day 3 post RANKL/M-CSF induction measured over day 3 to day 5 by TRAP staining; type: functional, cell-based
Method in brief: (§1)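 Rat bone-marrow preosteoclasts were cultured with RANKL 50 ng/mL and M-CSF 20 ng/mL. Compound (10 μM) was added during defined day windows, with days 3−5 taken as the late phase. Osteoclasts were scored by TRAP staining as TRAP-positive cells with ≥3 nuclei (N = 3).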

Osteoclast [3] = assay: Antiosteoclastogenic activity in Sprague-Dawley rat bone marrow-derived preosteoclasts assessed as inhibition of RANKL/M-CSF-induced osteoclast formation treated on day 1 measured over day 1 to day 3 by TRAP staining; type: functional, cell-based
Method in brief: as §1

[4] = Cytotoxicity against cranium-derived preosteoblasts (unknown origin) assessed as inhibition of bone mineralized nodule formation after 2 weeks by alizarin red staining assay in presence of beta-glycerophosphate and L-ascorbic acid; type: cell-based; details: osteoblast, 336 h
Method in brief: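 Cranium-derived preosteoblasts were grown in α-MEM with 10% FBS. Mineralisation was induced with 10 mM β-glycerophosphate and 50 μg/mL L-ascorbic acid, with or without compound, for 2 weeks. Cells were fixed in ice-cold 75% ethanol for 30 min and stained with 40 mM alizarin red (pH 4.2). Stain was quantified at 550 nm against a standard curve.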

[5] = molecular target: T1, Tumor necrosis factor ligand superfamily member 11 (Mus musculus) (UniProt O35235); assay: Antiosteoclastogenic activity in ICR mouse bone marrow-derived preosteoclasts assessed as inhibition of RANKL/M-CSF-induced osteoclast formation at 10 uM after 5 days by TRAP staining; type: functional, cell-based
T1 sequence (whole entry): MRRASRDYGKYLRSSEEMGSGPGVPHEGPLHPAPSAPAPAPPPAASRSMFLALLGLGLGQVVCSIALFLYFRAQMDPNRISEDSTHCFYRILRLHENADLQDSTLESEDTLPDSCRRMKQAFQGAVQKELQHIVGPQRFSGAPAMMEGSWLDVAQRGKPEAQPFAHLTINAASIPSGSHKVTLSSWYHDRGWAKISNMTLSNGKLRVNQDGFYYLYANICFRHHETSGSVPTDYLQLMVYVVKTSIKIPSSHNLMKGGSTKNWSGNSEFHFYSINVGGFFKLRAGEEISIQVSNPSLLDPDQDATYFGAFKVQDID
Method in brief: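 They were plated at 10⁶ cells/well with RANKL (50 ng/mL), M-CSF (20 ng/mL) and compound for 5 days. Cells were fixed in 4% paraformaldehyde and TRAP-stained for 1 h at 37 °C. TRAP-positive cells with ≥3 nuclei were counted as osteoclasts.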

Mus musculus [6] = assay: Antiosteoporosis activity in ovariectomized ICR mouse assessed as inhibition of ovariectomy-induced reduction of trabecular bone number at 10 mg/kg, sc administered for 5 days/week for 30 days measured on day 30 by Hematoxylin and eosin staining; type: functional, organism-based; details: Trabecula
Method in brief: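 Ovariectomized or sham-operated female ICR mice were dosed s.c. at 10 mg/kg, 5 days/week, for 30 days. Tibiae taken on day 30 were fixed in 4% paraformaldehyde at 4 °C for 48 h and decalcified in 10% Na2EDTA at 4 °C for 14 days. They were then paraffin-embedded, cut longitudinally at 4 μm and stained with hematoxylin−eosin.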

Osteoclast [7] = assay: Effect on osteoclast formation from RANKL/M-CSF-stimulated Sprague-Dawley rat bone marrow-derived preosteoclasts at 10 uM treated for 3 days post 5 days RANKL/M-CSF stimulation measured on day 8 by inverted microscopic analysis relative to control; type: functional, cell-based
[8] = molecular target: Transcription factor p65 (Mus musculus) (UniProt Q04207); assay: Inhibition of RANKL-induced P65 phosphorylation in mouse RAW264.7 cells at 10 uM preincubated for 2 hrs followed by RANKL induction measured over 60 mins by Western blot analysis; type: cell-based
Method in brief: (§2)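 Confluent RAW264.7 cells were pretreated with compound (10 μM) for 2 h, then stimulated with RANKL 50 ng/mL for various times. Lysates (30 μg protein per lane) were run on 10% SDS gels and transferred to PVDF. Blots were probed overnight at 4 °C with antibodies to phospho- and total IKKα/β and p65, with actin as control, followed by HRP secondary antibodies.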

Osteoclast [9] = assay: Antiresorptive activity in RANKL/M-CSF-stimulated Sprague-Dawley rat bone marrow-derived preosteoclasts assessed as inhibition of osteoclast resorption area at 10 uM treated for 3 days post 5 days RANKL/M-CSF stimulation measured on day 8 by inverted microscopic analysis; type: functional
Method in brief: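 Rat bone-marrow preosteoclasts were seeded at 10⁶ cells/well on resorbable assay plates with RANKL 50 ng/mL and M-CSF 20 ng/mL for 5 days. Both factors were then removed and compound was added for another 3 days. Cells were stripped with 1 N NaOH, and resorbed areas were photographed under an inverted microscope and quantified by image analysis.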

Mus musculus [10] = assay: Antiosteoporosis activity in ovariectomized ICR mouse assessed as inhibition of ovariectomy-induced reduction of trabecular bone number at 10 mg/kg, sc administered for 5 days/week for 30 days measured on day 30 by microcomputed tomographic analysis; type: functional, organism-based; details: Trabecula
Method in brief: (§3)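 Female ICR mice (12 weeks old) were bilaterally ovariectomized or sham-operated. Starting 2 days post-surgery, they were dosed s.c. at 10 mg/kg, 5 days/week, or given vehicle for 30 days. Tibiae were fixed in 4% paraformaldehyde and scanned by μCT. BV/TV, Tb.N and Tb.Th were quantified 0.5−1.5 mm distal to the proximal growth plate.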

Mus musculus [11] = assay: Antiosteoporosis activity in ovariectomized ICR mouse assessed as inhibition of ovariectomy-induced reduction of trabecular thickness at 10 mg/kg, sc administered for 5 days/week for 30 days measured on day 30 by microcomputed tomographic analysis; type: functional, organism-based; details: Trabecula
Method in brief: as §3

Mus musculus [12] = assay: Antiosteoporosis activity in ovariectomized ICR mouse assessed as inhibition of ovariectomy-induced osteocalcin level in serum at 10 mg/kg, sc administered for 5 days/week for 30 days measured on day 30 by enzyme immunoassay; type: functional, organism-based
Method in brief: (§4)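 Twelve-week-old female ICR mice were bilaterally ovariectomized under isoflurane, with sham-operated controls. From 2 days after surgery, mice received s.c. compound or vehicle 5 days/week for 30 days. On day 30, serum was prepared by centrifugation at 1500g for 15 min. CTx was measured with a RatLaps EIA (N = 8) and osteocalcin with a Rat-MID osteocalcin EIA (N = 9).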

[13] = Cytotoxicity against Sprague-Dawley rat bone marrow-derived preosteoclasts assessed as cell viability at 10 uM incubated for 5 days measured on day 8 by MTT assay in presence of M-CSF; type: cell-based; details: osteoclast, 120 h
Method in brief: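 Nonadherent bone-marrow preosteoclasts were seeded at 10⁶ cells/well with M-CSF 20 ng/mL for 3 days, then treated with compound for another 5 days. After washing, cells were given MTT at 0.5 mg/mL in α-MEM for 60 min at 37 °C. Formazan was dissolved in DMSO and absorbance read at 550 nm.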

RAW264.7 = assay: Inhibition of osteoclast formation in mouse RAW264.7 cells; type: functional, cell-based
[14] = Cytotoxicity against cranium-derived preosteoblasts (unknown origin) assessed as effect on cell viability after 24 hrs by MTT assay; type: cell-based; details: osteoblast
Method in brief: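 Osteoblasts were plated for 24 h, then exposed to compound for another 24 h. Viability was measured by MTT at 0.5 mg/mL in α-MEM for 60 min at 37 °C, with DMSO solubilisation and absorbance at 550 nm.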

Mus musculus [15] = assay: Antiosteoporosis activity in ovariectomized ICR mouse assessed as inhibition of ovariectomy-induced C-terminal telopeptides of type-1 collagen level in serum at 10 mg/kg, sc administered for 5 days/week for 30 days measured on day 30 by enzyme immunoassay; type: functional, organism-based
Method in brief: as §4

[16] = molecular target: T1, Tumor necrosis factor ligand superfamily member 11 (Mus musculus); assay: Inhibition of RANKL-induced IKK phosphorylation in mouse RAW264.7 cells at 10 uM preincubated for 2 hrs followed by RANKL induction measured over 60 mins by Western blot analysis; type: cell-based
Method in brief: as §2

Mus musculus [17] = assay: Antiosteoporosis activity in ovariectomized ICR mouse assessed as inhibition of ovariectomy-induced reduction of trabecular bone volume relative to tissue volume at 10 mg/kg, sc administered for 5 days/week for 30 days measured on day 30 by microcomputed tomographic analysis; type: functional, organism-based; details: Trabecula
Method in brief: as §3

Chain of Transcription factor p65 (Mus musculus) (Q04207 whole entry): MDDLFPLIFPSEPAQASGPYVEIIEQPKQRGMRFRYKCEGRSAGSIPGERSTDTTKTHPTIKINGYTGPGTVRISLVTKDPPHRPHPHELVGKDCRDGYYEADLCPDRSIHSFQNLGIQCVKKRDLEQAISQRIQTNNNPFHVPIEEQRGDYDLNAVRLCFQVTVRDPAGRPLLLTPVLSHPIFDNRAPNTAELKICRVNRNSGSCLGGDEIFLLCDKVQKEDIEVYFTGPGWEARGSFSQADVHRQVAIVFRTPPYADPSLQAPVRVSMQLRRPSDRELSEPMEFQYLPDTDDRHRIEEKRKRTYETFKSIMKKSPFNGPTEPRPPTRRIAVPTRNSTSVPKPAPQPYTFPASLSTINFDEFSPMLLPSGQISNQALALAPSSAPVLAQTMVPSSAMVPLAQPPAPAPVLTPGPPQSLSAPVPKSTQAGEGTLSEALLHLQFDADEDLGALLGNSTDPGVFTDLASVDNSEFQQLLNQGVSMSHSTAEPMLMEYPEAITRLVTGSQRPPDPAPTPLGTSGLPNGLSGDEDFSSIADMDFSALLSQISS

For `O=C(O)c1ccc(-c2nn(Cc3ccccc3)c3ccccc23)o1`, the inhibition at 10 µM (cells) was 20%.

`CON(C)C(=O)c1ccc(-c2nn(Cc3ccccc3)c3ccccc23)o1` showed an inhibition at 10 µM (cells) of 20%.

In the case of `NCCCC(O)(P(=O)(O)O)P(=O)(O)O`, the inhibition (Osteoclast [1]) is reported as “Active”.

In the case of `CC(C)(C)C(=O)OCc1ccc(-c2nn(Cc3ccccc3)c3ccccc23)o1`, the inhibition at 10 µM (cells) is reported as 20%.

With `CN(C)CCOC(=O)c1ccc(-c2nn(Cc3ccccc3)c3ccccc23)o1` the inhibition at 10 µM (cells) was over 90%, the inhibition (Osteoclast [2]) was “Dose-dependent effect” and the inhibition (Osteoclast [3]) was “Dose-dependent effect”. The Activity [4] was “Non-toxic”, the inhibition [5] was “Active” and the inhibition (Mus musculus [6]) was “Active”. For the same compound, the Activity (Osteoclast [7]) was “inactive”, the inhibition [8] was “Active” and the inhibition at 10 µM (Osteoclast [9]) was over 75%. The inhibition (Mus musculus [10]) was “Active”, the inhibition (Mus musculus [11]) was “Active” and the inhibition (Mus musculus [12]) was “Active”. The Activity [13] was “Non-toxic”, the inhibition (RAW264.7) was “Active” and the Activity [14] was “Non-toxic”. For the same compound, the inhibition (Mus musculus [15]) was “Active”, the inhibition [16] was “Active” and the inhibition (Mus musculus [17]) was “Active”.

`CC(=O)c1ccc(-c2nn(Cc3ccccc3)c3ccccc23)o1` gave an inhibition at 10 µM (cells) of 20%.

Work on `OCCc1ccc(-c2nn(Cc3ccccc3)c3ccccc23)o1` yielded an inhibition at 10 µM (cells) of 20%.

Compound `CC(=O)OCc1ccc(-c2nn(Cc3ccccc3)c3ccccc23)o1` has an inhibition at 10 µM (cells) of 20%.
